Results on 13 compounds are retold here after ChEMBL document CHEMBL1122255, “Synthesis and receptor binding studies relevant to the neuroleptic activities of some 1-methyl-4-piperidylidene-9-substituted-pyrrolo[2,1-b][3]benzazepine derivatives” (J Med Chem, 1983).

Assay [1] addresses T1, Alpha-1A adrenergic receptor (Bos taurus, UniProt P18130).
T1 sequence (P18130 whole entry): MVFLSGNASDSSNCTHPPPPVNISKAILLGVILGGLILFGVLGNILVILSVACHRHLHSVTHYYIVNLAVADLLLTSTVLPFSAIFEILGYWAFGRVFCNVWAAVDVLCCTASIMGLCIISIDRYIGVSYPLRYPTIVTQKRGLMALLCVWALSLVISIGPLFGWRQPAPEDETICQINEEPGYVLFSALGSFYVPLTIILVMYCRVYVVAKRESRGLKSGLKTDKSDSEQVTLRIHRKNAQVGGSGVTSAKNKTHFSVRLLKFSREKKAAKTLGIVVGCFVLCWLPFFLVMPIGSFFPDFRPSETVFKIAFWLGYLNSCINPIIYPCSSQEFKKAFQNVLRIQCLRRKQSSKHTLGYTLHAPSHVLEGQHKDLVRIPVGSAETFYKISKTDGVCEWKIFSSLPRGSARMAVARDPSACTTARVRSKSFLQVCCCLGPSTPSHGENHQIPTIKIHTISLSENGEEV
Briefly: Displacement of [3H]- prazosin radioligand binding at the alpha 1-adrenergic binding site of calf cerebral cortex. It counts as tissue-based. For orientation: In a radioligand displacement assay an active substance lowers the binding of a labelled ligand.

The target in assay [2] is Muscarinic acetylcholine receptor. Nature of the assay: Displacement of [3H]- QNB binding at the muscarinic-cholinergic binding site of rat brain S1.
The target of assay [3] is T2, Alpha-2A adrenergic receptor (Bos taurus, UniProt Q28838).
T2 sequence (Q28838 whole entry): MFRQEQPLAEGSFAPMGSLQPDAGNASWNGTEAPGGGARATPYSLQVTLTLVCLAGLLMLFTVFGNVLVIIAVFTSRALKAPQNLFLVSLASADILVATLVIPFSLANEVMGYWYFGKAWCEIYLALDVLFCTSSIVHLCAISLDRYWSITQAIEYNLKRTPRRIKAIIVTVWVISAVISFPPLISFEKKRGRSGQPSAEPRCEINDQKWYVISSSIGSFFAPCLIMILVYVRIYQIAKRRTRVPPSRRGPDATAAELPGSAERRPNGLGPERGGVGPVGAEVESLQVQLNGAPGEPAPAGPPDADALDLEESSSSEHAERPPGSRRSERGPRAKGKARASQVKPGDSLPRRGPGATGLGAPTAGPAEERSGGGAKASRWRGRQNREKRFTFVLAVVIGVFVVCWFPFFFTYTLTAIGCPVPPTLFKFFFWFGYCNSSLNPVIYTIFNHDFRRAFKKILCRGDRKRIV
Briefly: Displacement of [3H]- clonidine radioligand binding at the alpha-2 adrenergic receptor binding site of calf cerebral cortex. It counts as tissue-based. The procedure, abridged:
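Calf cerebral cortex membranes were incubated with [3H]clonidine (23 Ci/mmol) at 0.2 nM and 3–5 triplicate test concentrations. Nonspecific binding was defined with 100 nM clonidine. Bound ligand was isolated by rapid filtration and counted by liquid scintillation. IC50 for displacing specific binding came from percent inhibition–concentration data by regression.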

What is called Ki is a dissociation constant, usually derived from enzyme kinetics or from competition with a known ligand.

`CN1CCC(=C2c3ccccc3CCn3cccc32)CC1`: the Ki in assay [1] turned out to be 130 nM; in assay [2] it was 49 nM; in assay [3], 730 nM.
In the same order, the values of `CN1CCC(=C2c3cc(Cl)ccc3C=Cn3cccc32)CC1` are 20 nM, 20 nM and 310 nM.
On the same counts, the results for `CN1CCC(=C2c3cc(SC(F)(F)F)ccc3CCn3cccc32)CC1` are 36 nM, 250 nM and 330 nM.
For `CN1CCC(=C2c3cc(Cl)ccc3CCn3cccc32)CC1`, the figures for the Ki in assay [1], in assay [2] and in assay [3] were 80 nM, 48 nM and 600 nM, respectively.
On the same counts, the results for `CN1CCC(=C2c3cc(Br)ccc3C=Cn3cccc32)CC1` are 19 nM, 18 nM and 210 nM.
For the compound `CN1CCC(=C2c3cc(C(=O)O)ccc3CCn3cccc32)CC1`, the Ki in assay [2] was over 50000 nM.
`CN1CCC(=C2c3cc(Br)ccc3CCn3cccc32)CC1`: the inhibition constant Ki in assay [1] came to 44 nM; in assay [2], 60 nM; in assay [3] it was 430 nM.
Regarding `CN1CCC(=C2c3ccccc3C=Cc3ccccc32)CC1` [CYPROHEPTADINE], the Ki in assay [2] was determined as 4 nM.
`CN1CCC(=C2c3cc(C(=O)O)ccc3C=Cn3cccc32)CC1`: the values for the Ki in assay [1], in assay [2] and in assay [3] were 1200 nM, 9800 nM and 77000 nM, respectively.
Regarding `CN1CCC(=C2c3cc(C#N)ccc3CCn3cccc32)CC1`, the Ki in assay [2] stood at 270 nM; in assay [3], 2050 nM.
Take `CN1CCC(=C2c3cc(SC(F)(F)F)ccc3C=Cn3cccc32)CC1`: the Ki worked out at 13 nM in assay [1], 88 nM in assay [2] and 230 nM in assay [3].
As to `CN1CCC(=C2c3cc(C#N)ccc3C=Cn3cccc32)CC1`, the Ki was found to be 30 nM in assay [1], 21 nM in assay [2] and 1030 nM in assay [3].
On the same counts, the results for `CN1CCC(=C2c3ccccc3C=Cn3cccc32)CC1` are 29 nM, 14.5 nM and 226 nM.
